A selection: hits, their analogues and other compounds. The true share with any hit is near 1.1%.
FXIa inh 1536: factor XIa (human) inhibition. P03951. purified FXIa, Boc-Glu-Ala-Arg-AMC fluorogenic substrate. inhibition, % at 5 µM. hit rate 0.14% among 220,000;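 active means inhibition of at least 40%; inactive means inhibition below 40%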;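 further: fluorescence of freed AMC excited at 355 nm; 0% = enzyme without compound and 100% = no enzyme blank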
FXIIa inh 1536: factor XIIa (human) inhibition; purified FXIIa, Boc-QGR-AMC fluorogenic substrate, 2 h; inhibition, % at 5 µM; hit rate 0.3% among 220,000; AID 800; in the data active means inhibition above about 40%;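 further: 0% = enzyme with no compound and 100% = blank without enzyme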
Hep lipid drop: modulators of hepatic lipid droplet formation | hit rate 0.4% among 240,000 | inhibition, % at 6.5 µM | AML12 mouse hepatocytes, oleate lipid droplets, BODIPY imaging;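 active means lipid droplet intensity inhibited by at least 50%, with more than 500 cells counted; inconclusive means wells with under 300 cells, treated as cytotoxic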
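Assay system: AML12 mouse liver cells | Compound dosing: One dose, 6.5 µM compound | Read-out basis: Droplet intensity reduction, % inhibition | Measured by: Fluorescence imaging, 20x objective, two fields per well | Schedule: Overnight treatment with compound plus oleate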
KLK5 inh: kallikrein 5 (human) inhibition; AID 873; Q9Y337; inhibition, % at 5 µM; hit rate 0.59% among 210,000; recombinant hK5, fluorogenic AMC substrate cleavage;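 active means inhibition of 40% or more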;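 further: 0% = enzyme controls without compound and 100% = no-enzyme blanks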
Target sequence (Q9Y337 67-293 limits assumed): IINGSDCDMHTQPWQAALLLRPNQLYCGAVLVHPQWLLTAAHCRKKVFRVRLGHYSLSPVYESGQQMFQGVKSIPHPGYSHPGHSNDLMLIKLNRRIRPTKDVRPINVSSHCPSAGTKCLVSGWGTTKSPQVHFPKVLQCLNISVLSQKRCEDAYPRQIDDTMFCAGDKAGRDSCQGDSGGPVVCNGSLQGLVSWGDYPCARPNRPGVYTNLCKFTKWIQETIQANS
Biofilm kill mix: mixture kills Candida albicans biofilm cells | hit rate 0.02% among 120,000 | C. albicans biofilm persisters + clotrimazole, fluorescence viability; primary screen in compound mixtures of four per well | AID 1242 | inhibition, % at 7.6 µM;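 active means inhibition above 30.3% in the primary screen of four-compound pools, then above 30% when the compound was retested; inconclusive means passed the primary limit but could not be retested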;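 further: compounds exposed to preformed 24 h biofilms for 48 h; 0% = untreated biofilm control and 100% = clotrimazole plus chlorhexidine kill blank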
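System: C. albicans CAF4-2 wild-type biofilms; Medium: RPMI/MOPS medium, pH 7.0; Reagent: Clotrimazole, 50 µg/mL; Times: biofilm formation 24 h, compound exposure 48 h, 37 °C; Detection: 2-h Alamar Blue fluorescence, 535/590 nm excitation/emission; Evaluation: percent inhibition of biofilm viability.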
Thrombin inh: thrombin (human) inhibition. alpha-thrombin, Boc-VPR-AMC fluorogenic substrate cleavage. inhibition, % at 5 µM. hit rate 0.26% among 220,000. AID 1046;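 active means inhibition at or above 40%; inactive means inhibition below 40%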;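 further: 0% = enzyme with no compound and 100% = wells without enzyme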
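System: human alpha-thrombin protein; Compound dosing: one concentration per compound, 5 µM, with 0.2% DMSO; Timing: reaction at room temperature; Technique: AMC fluorescence, 355/460 nm; Controls: enzyme without compound as high, wells lacking enzyme as low.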
Hep lipid conf: hepatic lipid droplet formation inhibition, confirmed; shares compounds with Hep lipid drop; AML12 mouse hepatocytes, BODIPY lipid droplet imaging; droplets induced with 100 µM oleic acid; inhibition, % at 5.2 µM; hit rate 65% among 870; AID 463183;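 active means inhibition of lipid droplet metric at least 50%, with more than 300 cells in each of four replicates; inconclusive means wells under 300 cells, flagged as toxic or low count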;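 further: plate controls were DMSO with oleic acid for no effect and 5 µM Triacsin-C for full effect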
AML12 cytotox: counter-screen for cytotoxicity in AML12 mouse hepatocytes; shares compounds with Hep lipid drop; DAPI nuclear morphology cytotoxicity imaging; stronger effect = higher value; cells fed 100 µM oleate overnight; z-score at 5 µM; hit rate 3% among 870; AID 463200; in the data active means z-score above about 6.3;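 further: compound exposure lasted overnight at 37 °C before fixation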
AML12 tox ATP: confirmation of cytotoxicity in AML12 mouse hepatocytes. shares compounds with Hep lipid drop. AML12 mouse hepatocyte viability, ATP luminescence; cells loaded with 100 µM oleic acid. cytotoxicity, % at 50 µM. 530 tested, under 10 active;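 active means cytotoxicity above 50% in each of four replicates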;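 further: compound exposure lasted overnight at 37 °C before the ATP read; 0% = DMSO-treated cells and 100% = wells with no cells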
Starred values were filed as active, the others as inactive; u = inconclusive; x = no result given.

SMILES	FXIa inh 1536	FXIIa inh 1536	Hep lipid drop	KLK5 inh	Biofilm kill mix	Thrombin inh	Hep lipid conf	AML12 cytotox	AML12 tox ATP
O=C(CN(Cc1ccccc1)S(=O)(=O)c1ccc(F)cc1)NCCC1=CCCCC1	2	22	x	-5	x	6	x	x	x
COC(=O)C1=C(C(=O)OC)SC(=C2C(=S)C(C)(C)N(C(=O)C(C)C)c3ccccc32)S1	3	9	57*	6	x	0	102*	0.57	17
COc1ccc(N=C2C(=Nc3ccc(OC)cc3)N(c3ccc(OC)cc3)C(=S)N2C)cc1	-9	-6	58*	-69	x	-4	109*	0.27	16
CCn1ncc(C2=NOC(C(=O)NCc3ccc(OC)cc3)C2)c1C (stereo not drawn)	-1	5	x	0	x	-4	x	x	x
CC1C2NC(=O)N(Cc3ccccc3)C1(C)Oc1ccccc12 (stereo not drawn)	0	10	2	2	10	-6	x	x	x
CCOC(=O)c1ccc(NC(=O)CN(Cc2ccc(Cl)cc2)S(C)(=O)=O)cc1	-10	17	50*	5	x	3	76*	-0.59	2
CC(=O)OCC(=O)[C@@]1(O)CC[C@H]2[C@@H]3CCC4=CC(=O)CC[C@]4(C)[C@H]3[C@@H](O)C[C@@]21C	8	7	50*	-5	10	3	24	0.65	x
COc1cc2ncnc(NCc3ccccc3Cl)c2cc1OC	-5	2	52*	-43	10	2	65*	17*	x
CC(C)C(=O)N(Nc1nc2ccccc2s1)C(=O)C(C)C	-10	3	72*	-2	13	-7	70*	0.056	8
CC(=O)Nc1ccc(NC(=O)CSc2nc3ccccc3nc2N2CCCCC2)cc1	x	x	-3	x	x	x	x	x	x
O=C(NCC(=O)N(c1ccc(F)cc1)C(C(=O)NC1CCCC1)c1cccnc1)c1ccco1 (stereo not drawn)	x	x	2	x	x	x	x	x	x
COc1ccc(C)cc1NC(=O)C/C(C)=N/NC(=O)Cc1cccc2ccccc12	x	x	72*	x	x	x	70*	-0.61	11
CC(NCc1cc(Br)ccc1OCC(=O)NCc1ccccc1)c1ccccc1 (stereo not drawn)	1	6	-1	2	13	3	x	x	x
CCn1cc(C(=O)N(C)c2ccc(OC)cc2)c2cc(OC)c(OC)cc2c1=O	x	x	68*	x	x	x	25	-0.89	x
COc1ccc(C(=O)NCCCNC(=O)c2cnccn2)cc1	x	x	-3	x	x	x	x	x	x
Cc1cc(N2CCOCC2)n2nc(C)c(-c3ccc(Cl)cc3)c2n1	x	x	98*	x	x	x	110*	0.25	11
CCN(CCn1cccn1)C(=O)c1cc(COc2cccc3cccnc23)on1	-2	6	-2	x	12	-5	x	x	x
Cc1nc2nc(-c3ccc(Cl)cc3)nn2c(C)c1Cl	1	3	x	6	x	5	x	x	x
CCc1ccccc1NC(=O)C1=CC(c2cccs2)=NS(=O)(=O)N1C	x	x	72*	x	x	x	105*	-0.14	18
c1cc2c(cc1-c1csc(NNC3=NCCCCC3)n1)OCCO2	-2	9	90*	-3	9	8	100*	-0.51	39
COP1(=O)C=C[C@H](N(Cc2ccccc2)S(=O)(=O)c2ccccc2[N+](=O)[O-])[C@@H](C)O1 (stereo partly drawn)	2	10	-1	3	16	2	x	x	x
O=C(c1nn2c(C(F)(F)F)cc(-c3cccs3)nc2c1Cl)N1CCCc2ccccc21	5	12	53*	-4	11	6	26	1.4	x
Cc1ccccc1Cn1nc(C)c(NC(=O)C2c3ccccc3Oc3ccccc32)c1C	0	-10	81*	-10	13	-4	100*	-0.32	-4
CC1CCN(Cc2nnnn2CCCC(=O)N(C)C(C)c2ccccn2)CC1 (stereo not drawn)	x	x	-8	x	x	x	x	x	x
COc1ccc(CC2(CO)CCN(C(C)Cc3ccc(Cl)cc3)CC2)cc1 (stereo not drawn)	-2	3	-4	x	0	-4	x	x	x
SMILES	FXIa inh 1536	FXIIa inh 1536	Hep lipid drop	KLK5 inh	Biofilm kill mix	Thrombin inh	Hep lipid conf	AML12 cytotox	AML12 tox ATP
COc1ccc(C)cc1NC(=O)Nc1ccc(C(=O)N2CCCC2)cc1	x	x	70*	x	x	x	95*	0.3	29
Cc1ccc(Nc2nc(-c3cccnc3)nc3ccccc23)cc1	26	36	19	18	2	5	x	x	x
O=C(CSc1nc2ccccc2o1)Nc1nc(-c2ccccc2)c(-c2ccccc2)s1	-8	-3	60*	-5	21	-12	96*	-0.048	-12
CC(C)Nc1nc(-c2ccncc2)nc(-c2ccccc2)c1C#N	x	x	16	x	x	x	x	x	x
CCCCOc1ccc(-c2ncc([N+](=O)[O-])cn2)cc1	1	8	51*	3	-2	0	19	0.84	x
CCCC(=O)Nc1cccc(C(=O)Nc2ccccc2OCC)c1	-3	-8	73*	-19	1	0	99*	0.64	x
O=C1/C(=C/c2ccncc2)SC(=S)N1Nc1ccccc1	1	4	-5	-1	12	-2	x	x	x
CC(NC(=O)Cc1cccc(C(F)(F)F)c1)c1ccc(F)cc1 (stereo not drawn)	-3	x	-6	-2	-11	-13	x	x	x
COc1ccc(CCN(C)C2CCCN(C(=O)CCC(F)(F)F)C2)cc1OC (stereo not drawn)	x	x	-1	x	x	x	x	x	x
Cc1ccc(/C=C2\CCC3=C2OC(N)=C(C#N)C3c2ccc(C)cc2)cc1 (stereo not drawn)	0	9	x	3	x	-2	x	x	x
CCCC(c1nnnn1Cc1cccs1)N1CCN(C2CCCC2)CC1 (stereo not drawn)	2	8	9	1	x	-4	x	x	x
CC(C)Oc1ccc(C(=O)Nc2ccc(N3CCN(C(=O)c4ccco4)CC3)cc2)cc1	x	x	69*	x	x	x	57	-0.23	-4
COc1ccc(C2CC(c3cccs3)=NN2C(=O)c2ccc(Br)o2)cc1 (stereo not drawn)	0	6	83*	-3	21	-2	93*	0.47	-11
CCOc1ccc(CCNC(=O)CCc2nc(-c3ccc(OC)cc3)no2)cc1OCC	4	19	69*	-3	x	5	108*	-0.28	11
O=C(NCCc1c[nH]c2ccccc12)C(=O)NCC1OCCN1S(=O)(=O)c1ccccc1 (stereo not drawn)	0	5	-18	-1	-17	5	x	x	x
COc1ccc(CNC(=O)CN2C(=O)NC(C)(c3cccc4ccccc34)C2=O)cc1OC (stereo not drawn)	x	x	78*	x	x	x	105*	-0.25	14
Cc1cc(N2CCOCC2)n2nc(C(F)(F)F)c(-c3ccccc3)c2n1	x	x	37	x	x	x	x	x	x

Source: PubChem BioAssay
